Values after ≈ are worked out from the molar mass of the structure shown. Active and inactive are the calls of the source. No cut-off for these calls is given here.
Key:
Staphylococcus aureus [1] = assay: Antibacterial activity against Staphylococcus aureus; assay type: functional
Outline: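 CLSI broth microdilution: log-phase bacteria added to 2-fold serial dilutions (64 to 0.125 µg/mL) in cation-adjusted Mueller-Hinton broth, incubated aerobically 24 h at 37 °C. MIC read by turbidity as the last well showing no growth.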

Staphylococcus aureus [2] = assay: Antibacterial activity against clinical isolate of penicillin-resistant Staphylococcus aureus after 24 hrs by broth microdilution based CLSI method; assay type: functional
Staphylococcus aureus [3] = assay: Antibacterial activity against methicillin-resistant Staphylococcus aureus ATCC 43300 after 24 hrs by broth microdilution based CLSI method; assay type: functional; details: ATCC 43300, 24 h
Escherichia coli = assay: Antibacterial activity against Escherichia coli ATCC 25922 after 24 hrs by broth microdilution based CLSI method; assay type: functional; details: ATCC 25922, 24 h
Bacillus pumilus [4] = assay: Antibacterial activity against Bacillus pumilus CMCC63202 after 24 hrs by broth microdilution based CLSI method; assay type: functional; details: CMCC63202, 24 h
Bacillus subtilis [5] = assay: Antibacterial activity against Bacillus subtilis ATCC 9372 after 24 hrs by broth microdilution based CLSI method; assay type: functional; details: ATCC 9372, 24 h
Pseudomonas aeruginosa = assay: Antibacterial activity against Pseudomonas aeruginosa ATCC 27853 after 24 hrs by broth microdilution based CLSI method; assay type: functional; details: ATCC 27853, 24 h
Staphylococcus aureus [6] = assay: Antibacterial activity against Staphylococcus aureus ATCC 25923 after 24 hrs by broth microdilution based CLSI method; assay type: functional; details: ATCC 25923, 24 h
Bacillus subtilis [7] = assay: Potency index, ratio of PC190723 MIC to test compound MIC for antibacterial activity against Bacillus subtilis ATCC 9372 after 24 hrs by broth microdilution based CLSI method
HeLa = assay: Cytotoxicity in human HeLa cells assessed as reduction in cell viability after 36 hrs by MTT assay; assay type: cell-based
Outline: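 HeLa cells seeded at 10⁴ cells/well and left overnight, then exposed to compound for 36 h. MTT (5 mg/mL solution) added for 4 h at 37 °C, medium replaced by DMSO for 10 min, absorbance read at 570 nm.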

[8] = biological target: T1, Cell division protein FtsZ (Bacillus subtilis (strain 168)) (UniProt P17865); assay: Induction of Bacillus subtilis FtsZ assessed as increase in bundling of protofilament at 10 ug/ml after 20 mins by transmission electron microscopic analysis
T1 sequence (whole entry): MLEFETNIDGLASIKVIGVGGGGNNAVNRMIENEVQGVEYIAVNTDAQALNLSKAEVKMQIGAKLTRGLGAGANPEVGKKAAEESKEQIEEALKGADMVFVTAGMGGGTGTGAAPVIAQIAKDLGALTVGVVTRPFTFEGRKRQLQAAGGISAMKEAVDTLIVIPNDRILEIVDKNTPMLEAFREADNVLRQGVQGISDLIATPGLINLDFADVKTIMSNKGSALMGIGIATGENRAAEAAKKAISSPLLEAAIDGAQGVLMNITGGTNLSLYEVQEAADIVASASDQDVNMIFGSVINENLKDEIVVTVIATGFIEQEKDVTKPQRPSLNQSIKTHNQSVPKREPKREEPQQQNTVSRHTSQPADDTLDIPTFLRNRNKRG
Outline: (§1)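 Purified B. subtilis FtsZ incubated with or without compound at room temperature for 20 min in polymerization buffer (50 mM MES, 50 mM KCl, 2 mM magnesium acetate, 1 mM GTP). Samples put on glow-discharged Formvar/carbon copper grids, negatively stained with 1% phosphotungstic acid for 1 min, imaged by TEM at 100 kV.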

[9] = biological target: T1, Cell division protein FtsZ (Bacillus subtilis (strain 168)); assay: Induction of Bacillus subtilis FtsZ polymerization at 10 ug/ml in presence of GTP by microtiter plate-based light-scattering assay
Outline: (§2)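 Recombinant purified B. subtilis FtsZ (5 µM) with 1 mM GTP in 50 mM MES, 50 mM KCl, 2 mM magnesium acetate, compound 0–10 µg/mL. Polymerization followed as light scattering (A340) continuously at 25 °C for 30 min. DMSO vehicle and a non-FtsZ control were included.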

Bacillus pumilus [10] = assay: Antibacterial activity against Bacillus pumilus CMCC63202 assessed as increase in bacterial cell length at 0.5 times MIC after 18 hrs by phase-contrast optical microscopic analysis; assay type: functional, organism-based
Outline: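 Harvested cells resuspended in PBS, spotted on poly-L-lysine (0.1% w/v) coated slides and cell length examined by phase-contrast microscopy at 40 magnification.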

Staphylococcus aureus [11] = assay: Bactericidal activity against methicillin-resistant Staphylococcus aureus ATCC 43300 assessed as reduction in viable bacterial count at 0.5 times MIC after 24 hrs by time-kill assay; assay type: functional, organism-based
Outline: (§3)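 Growing culture diluted to about 10⁶ CFU/mL in CAMH broth containing compound, then shaken at 37 °C. At set times, samples were serially diluted tenfold in CAMH broth and three dilutions plated on TSA. CFU/mL counted after 24 h at 37 °C. Detection limit 10³ CFU/mL. Points are the mean of two independent runs, with SD.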

Staphylococcus aureus [12] = assay: Bactericidal activity against methicillin-resistant Staphylococcus aureus ATCC 43300 assessed as reduction in viable bacterial count at 1 to 2 times MIC after 12 hrs by time-kill assay; assay type: functional; outline: as §3
Bacillus pumilus [13] = assay: Potency index, ratio of PC190723 MIC to test compound MIC for Bacillus pumilus CMCC63202 after 24 hrs by broth microdilution based CLSI method; assay type: functional
Staphylococcus aureus [14] = assay: Antibacterial activity against methicillin-resistant Staphylococcus aureus ATCC 43300 infected in mouse assessed as reduction of bacterial burden in blood at 30 mg/kg, ip administered 0.1, 3, 6, 9 and 12 hrs postinfection and measured at 24 hrs post last dose; assay type: functional, organism-based
Mus musculus = assay: Toxicity in mouse infected with methicillin-resistant Staphylococcus aureus ATCC 43300 assessed as mouse death at 30 mg/kg, ip administered 0.1, 3, 6, 9 and 12 hrs postinfection and measured after 1 week; assay type: organism-based; details: in vivo, 168 h
Outline: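 KM mice (about 20 g) infected i.v. with 5.4 × 10⁷ CFU MRSA in 0.1 mL saline. Dosing i.p. in vehicle of 1% DMAC, 30% TEG, 7% HPβCD in water (final), with a vehicle-only group. Deaths recorded for one week after bacterial inoculation.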

Staphylococcus aureus [15] = assay: Selectivity ratio of MBC for methicillin-resistant Staphylococcus aureus ATCC 43300 to MIC for methicillin-resistant Staphylococcus aureus ATCC 43300; assay type: functional
Outline: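 Ratio of MBC to MIC. Both come from the same CLSI broth microdilution run: 2-fold dilutions from 64 to 0.125 µg/mL in CAMH broth, 24 h at 37 °C. MIC is the last well without turbidity. MBC is the lowest concentration giving a ≥3-log CFU drop after plating on TSA for 24 h. Ratio 1–2 is read as bactericidal, ≥8 as bacteriostatic.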

[16] = biological target: T1, Cell division protein FtsZ (Bacillus subtilis (strain 168)); assay: Induction of Bacillus subtilis FtsZ assessed as increase in size of polymer at 10 ug/ml after 20 mins by transmission electron microscopic analysis; outline: as §1
Staphylococcus aureus [17] = assay: Bactericidal activity against methicillin-resistant Staphylococcus aureus ATCC 43300 assessed as reduction in viable bacterial count at 4 times MIC after 6 hrs by time-kill assay; assay type: functional, organism-based; outline: as §3
Staphylococcus aureus [18] = assay: Bactericidal activity against methicillin-resistant Staphylococcus aureus ATCC 43300 incubated for 24 hrs followed by plating onto tryptic soy agar plates and further incubated for 24 hrs by broth microdilution based CLSI method; assay type: functional; details: ATCC 43300, 24 h
Outline: (§4)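 MBC taken from the CLSI broth microdilution plates. These held 2-fold serial dilutions from 64 to 0.125 µg/mL in cation-adjusted Mueller-Hinton broth, seeded with log-phase bacteria and incubated aerobically for 24 h at 37 °C. Well aliquots were plated on TSA and colonies counted after 24 h. MBC is the lowest concentration giving a ≥3-log CFU reduction.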

[19] = biological target: T1, Cell division protein FtsZ (Bacillus subtilis (strain 168)); assay: Induction of Bacillus subtilis FtsZ assessed as increase in thickness of polymer size at 10 ug/ml after 20 mins by transmission electron microscopic analysis; outline: as §1
Staphylococcus aureus [20] = assay: Bactericidal activity against Staphylococcus aureus ATCC 25923 incubated for 24 hrs followed by plating onto tryptic soy agar plates and further incubated for 24 hrs by broth microdilution based CLSI method; assay type: functional; details: ATCC 25923, 24 h
Staphylococcus aureus [21] = assay: Bactericidal activity against clinical isolate of penicillin-resistant Staphylococcus aureus incubated for 24 hrs followed by plating onto tryptic soy agar plates and further incubated for 24 hrs by broth microdilution based CLSI method; assay type: functional; outline: as §4
Staphylococcus aureus [22] = assay: Selectivity ratio of MBC for Staphylococcus aureus ATCC 25923 to MIC for Staphylococcus aureus ATCC 25923; assay type: functional
[23] = biological target: T1, Cell division protein FtsZ (Bacillus subtilis (strain 168)); assay: Induction of Bacillus subtilis FtsZ polymerization in presence of GTP by microtiter plate-based light-scattering assay; outline: as §2

With `CC(C)(C)c1ccc(-c2ccc(CNC(=N)N)cc2)cc1` the MIC (Staphylococcus aureus [1]) was 1 µg/mL (≈ 3.55 µM).
`CCCCc1ccc(-c2cc(COc3ccc(F)c(C(N)=O)c3F)on2)cc1` gave an MIC (Staphylococcus aureus [2]) of over 64 µg/mL, an MIC (Staphylococcus aureus [3]) of 2 µg/mL (≈ 5.18 µM) and an MIC (Escherichia coli) of over 64 µg/mL. It also gave an MIC (Bacillus pumilus [4]) of 0.25 µg/mL (≈ 0.647 µM), an MIC (Bacillus subtilis [5]) of 0.03 µg/mL (≈ 0.0776 µM) and an MIC (Pseudomonas aeruginosa) of over 64 µg/mL. For the same molecule, the MIC (Staphylococcus aureus [6]) was over 64 µg/mL and the Ratio (Bacillus subtilis [7]) was over 16.
`Cc1cc(C(C)(C)C)cc(C)c1-c1cc(COc2ccc(F)c(C(N)=O)c2F)no1` gave an IC50 (HeLa) of over 128 µg/mL, an MIC (Staphylococcus aureus [2]) of 2 µg/mL (≈ 4.83 µM) and an MIC (Staphylococcus aureus [3]) of 2 µg/mL (≈ 4.83 µM). For the same molecule, the MIC (Escherichia coli) was over 64 µg/mL, the MIC (Bacillus pumilus [4]) was 0.06 µg/mL (≈ 0.145 µM) and the MIC (Bacillus subtilis [5]) was over 64 µg/mL. For the same molecule, the MIC (Pseudomonas aeruginosa) was over 64 µg/mL and the MIC (Staphylococcus aureus [6]) was 1 µg/mL (≈ 2.41 µM).
With `CC(C)(C)c1ccc(-c2cc(COc3ccc(F)c(C(N)=O)c3F)no2)cc1` the IC50 (HeLa) was over 128 µg/mL, the Activity [8] was “Active” and the Activity [9] was “Active”. The Activity (Bacillus pumilus [10]) was “Active”, the Activity (Staphylococcus aureus [11]) was “inactive” and the MIC (Staphylococcus aureus [2]) was 4 µg/mL (≈ 10.4 µM). It also gave a viable count (Staphylococcus aureus [12]) of 1000 CFU/mL, an MIC (Staphylococcus aureus [3]) of 2 µg/mL (≈ 5.18 µM) and a Ratio (Bacillus pumilus [13]) of 32. The Activity (Staphylococcus aureus [14]) was “Active”, the Activity (Mus musculus) was “Non-Toxic” and the MIC (Escherichia coli) was over 64 µg/mL. For the same molecule, the MIC (Bacillus pumilus [4]) was 0.03 µg/mL (≈ 0.0776 µM), the MIC (Bacillus subtilis [5]) was 0.015 µg/mL (≈ 0.0388 µM) and the Ratio (Staphylococcus aureus [15]) was 1. The Activity [16] was “Active”, the Activity (Staphylococcus aureus [17]) was “Active” and the MBC (Staphylococcus aureus [18]) was 2 µg/mL (≈ 5.18 µM). The Activity [19] was “Active”, the MIC (Pseudomonas aeruginosa) was over 64 µg/mL and the MBC (Staphylococcus aureus [20]) was 4 µg/mL (≈ 10.4 µM). For the same molecule, the MBC (Staphylococcus aureus [21]) was 8 µg/mL (≈ 20.7 µM), the MIC (Staphylococcus aureus [6]) was 2 µg/mL (≈ 5.18 µM) and the Ratio (Staphylococcus aureus [22]) was 2. It also gave a Ratio (Bacillus subtilis [7]) of 32.
`CCCCC(CC)COc1ccc(F)c(C(N)=O)c1F` (configuration not stated) gave an MIC (Staphylococcus aureus [1]) of 4 µg/mL (≈ 14 µM).
`CC[C@H]1OC(=O)[C@H](C)[C@@H](O[C@H]2C[C@@](C)(OC)[C@@H](O)[C@H](C)O2)[C@H](C)[C@@H](O[C@@H]2O[C@H](C)C[C@H](N(C)C)[C@H]2O)[C@](C)(OC)C[C@@H](C)C(=O)[C@H](C)[C@@H](O)[C@]1(C)O` [CLARITHROMYCIN] was tested, and the MBC (Staphylococcus aureus [20]) was 4 µg/mL (≈ 5.35 µM), the MIC (Staphylococcus aureus [6]) was 0.125 µg/mL (≈ 0.167 µM) and the Ratio (Staphylococcus aureus [22]) was 32.
With `O=C(O)c1cn(C2CC2)c2cc(N3CCNCC3)c(F)cc2c1=O` the Activity [23] was “inactive”.

— ChEMBL document CHEMBL4257566, “Design, synthesis and structure-based optimization of novel isoxazole-containing benzamide derivatives as FtsZ modulators” (Eur J Med Chem, 2018)
